How the values were obtained:
A2780 = assay: Cytotoxicity against human A2780 cells by MTT assay; assay type: functional, cell-based
Procedure, shortened: (§1)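 Tetrazolium-based colorimetric (MTT) read-out of tumour-cell viability, run on A549 and A2780 lines.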

A549 = assay: Cytotoxicity against human A549 cells by MTT assay; assay type: functional, cell-based; procedure, shortened: as §1
Homo sapiens = species on record: Homo sapiens; assay: Inhibition of thioredoxin reductase (unknown origin) at 50 uM measured after 5 mins by DTNB reduction assay relative to control
Procedure, shortened: (§2)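 TrxR inhibition was screened at 50 μM as % inhibition, and IC50 values are reported in μM. Curcumin was run as positive control. The procedure follows a previously described method.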

[1] = Inhibition of thioredoxin reductase (unknown origin) measured after 5 mins by DTNB reduction assay; design: species or system Homo sapiens; procedure, shortened: as §2

`C=CC(C)(C)[C@@]12C=C(OC)C(=O)N3[C@@H](C)C(=O)N[C@]31N(O)c1ccccc12` gave an IC50 (A2780) greater than 50 µM, an IC50 (A549) greater than 50 µM and an inhibition (Homo sapiens) of 76%. The IC50 [1] was 13 µM.
Molecule `O=C1N[C@H]2O[C@@]3(C[C@@H]1n1c2nc2ccccc2c1=O)c1ccccc1N1C(=O)C2(CC2)N[C@H]13` has an IC50 (A2780) greater than 50 µM, an IC50 (A549) greater than 50 µM and an inhibition (Homo sapiens) of 47%.
In the case of `COc1cc(/C=C/C(=O)CC(=O)/C=C/c2ccc(O)c(OC)c2)ccc1O`, the inhibition (Homo sapiens) is reported as 25%.
`O=C1NCc2nc3ccccc3c(=O)n2[C@H]1C[C@]1(O)c2ccccc2N2C(=O)C3(CC3)N[C@H]21` gave an IC50 (A2780) greater than 50 µM, an IC50 (A549) greater than 50 µM and an inhibition (Homo sapiens) of 28%.
`CC[C@H](C)[C@H]1C(=O)N2c3ccccc3[C@@]3(O)C[C@H]4C(=O)N[C@H](c5nc6ccccc6c(=O)n54)N1[C@H]23` showed an IC50 (A2780) greater than 50 µM, an IC50 (A549) greater than 50 µM and an inhibition (Homo sapiens) of 43%.
With `O=C1NCc2nc3c(O)cccc3c(=O)n2[C@H]1Cc1c[nH]c2ccccc12` the IC50 (A2780) was greater than 50 µM, the IC50 (A549) was greater than 50 µM and the inhibition (Homo sapiens) was 55%.
With `O=C1N[C@@H]2c3nc4ccccc4c(=O)n3[C@H]1C[C@]1(O)c3ccccc3N3C(=O)C4(CC4)N2[C@H]31` the IC50 (A2780) was greater than 50 µM, the IC50 (A549) was greater than 50 µM and the inhibition (Homo sapiens) was 17%.
Work on `C[C@H]1C(=O)N2c3ccccc3[C@@]34C[C@H]5C(=O)N(CN1[C@H]23)[C@@H](O4)c1nc2ccccc2c(=O)n15` yielded an IC50 (A2780) greater than 50 µM, an IC50 (A549) greater than 50 µM and an inhibition (Homo sapiens) of 64%. The IC50 [1] was 20 µM.
For `CC[C@H](C)[C@@H]1C(=O)N2c3ccccc3[C@@]3(O)C[C@H](n4cnc5ccccc5c4=O)C(=O)N1[C@@H]23`, the IC50 (A2780) was greater than 50 µM, the IC50 (A549) was greater than 50 µM and the inhibition (Homo sapiens) was 62%.
With `O=C1[C@@H]2C[C@@]34O[C@@H](c5nc6ccccc6c(=O)n52)N1CN1[C@@H]3N(C(=O)C12CC2)c1ccccc14` the IC50 (A2780) was greater than 50 µM, the IC50 (A549) was greater than 50 µM and the inhibition (Homo sapiens) was 83%. It also gave an IC50 [1] of 12 µM.
Work on `C[C@H]1C(=O)N2c3ccccc3[C@@]3(O)C[C@H]4C(=O)N[C@H](c5nc6ccccc6c(=O)n54)N1[C@H]23` yielded an IC50 (A2780) greater than 50 µM, an IC50 (A549) greater than 50 µM and an inhibition (Homo sapiens) of 38%.
In the case of `C=CC(C)(C)[C@@]12C=C(OC)C(=O)N3[C@@H](C)C(=O)N[C@]31N(OC)c1ccccc12`, the IC50 (A2780) is reported as greater than 50 µM, the IC50 (A549) is reported as greater than 50 µM and the inhibition (Homo sapiens) is reported as 13%.
`C[C@@H]1N[C@@H]2N(C1=O)c1ccccc1[C@@]2(O)C[C@H]1C(=O)NCc2nc3ccccc3c(=O)n21` showed an IC50 (A2780) greater than 50 µM, an IC50 (A549) greater than 50 µM and an inhibition (Homo sapiens) of 27%.
For `COC(=O)[C@@H]1C[C@]2(O)c3ccccc3N3C(=O)C4(CC4)N([C@@H](OC)c4nc5ccccc5c(=O)n41)[C@H]32`, the IC50 (A2780) was greater than 50 µM, the IC50 (A549) was greater than 50 µM and the inhibition (Homo sapiens) was 83%. The IC50 [1] was 13 µM.
Work on `O=C1NCc2nc3ccccc3c(=O)n2[C@H]1C[C@@]12OCN3[C@@H]1N(C(=O)C31CC1)c1ccccc12` yielded an IC50 (A2780) greater than 50 µM, an IC50 (A549) greater than 50 µM and an inhibition (Homo sapiens) of 51%.
